Rows were chosen to be rich in hits. Some 2.5% of all compounds tested hit in one or more screens of this group.
TRPC6 act – activates the mouse TRPC6 cation channel; Q61143; HEK293-TRPC6 membrane potential dye fluorescence; stronger effect = higher value; B-score at 10 µM; 310,000 compounds, 0.13% hits; AID 2550;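 active = B-score of the integrated fluorescence ratio above library mean plus 3 SD, and starting fluorescence ratio within library mean plus 5 SD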;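 also: higher score means more depolarization so channel activation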
Target sequence (Q61143 whole entry, looked up): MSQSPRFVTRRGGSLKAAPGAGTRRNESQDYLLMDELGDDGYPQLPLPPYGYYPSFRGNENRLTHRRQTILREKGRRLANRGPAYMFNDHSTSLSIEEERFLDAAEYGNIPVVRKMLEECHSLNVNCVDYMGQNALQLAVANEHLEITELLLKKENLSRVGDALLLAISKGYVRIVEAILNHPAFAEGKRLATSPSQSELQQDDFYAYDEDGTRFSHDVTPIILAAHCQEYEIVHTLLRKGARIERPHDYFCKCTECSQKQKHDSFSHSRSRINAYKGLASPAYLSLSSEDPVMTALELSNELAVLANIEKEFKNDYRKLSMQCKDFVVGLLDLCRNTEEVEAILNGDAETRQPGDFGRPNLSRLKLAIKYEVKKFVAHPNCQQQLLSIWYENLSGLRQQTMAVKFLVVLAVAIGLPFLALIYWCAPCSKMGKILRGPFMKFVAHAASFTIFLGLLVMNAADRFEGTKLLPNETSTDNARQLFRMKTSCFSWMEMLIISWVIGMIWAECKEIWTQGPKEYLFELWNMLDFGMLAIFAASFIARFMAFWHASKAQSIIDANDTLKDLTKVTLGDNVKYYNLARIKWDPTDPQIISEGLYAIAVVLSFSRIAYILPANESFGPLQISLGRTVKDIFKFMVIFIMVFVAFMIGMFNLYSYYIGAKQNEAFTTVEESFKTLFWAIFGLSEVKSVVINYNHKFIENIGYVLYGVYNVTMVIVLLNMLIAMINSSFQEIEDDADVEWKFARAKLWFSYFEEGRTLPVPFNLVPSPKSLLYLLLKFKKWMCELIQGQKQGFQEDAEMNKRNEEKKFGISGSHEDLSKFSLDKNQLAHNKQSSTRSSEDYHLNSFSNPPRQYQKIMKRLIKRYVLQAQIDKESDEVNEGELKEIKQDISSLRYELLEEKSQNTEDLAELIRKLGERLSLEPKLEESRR
TRPC4 agonist – TRPC4 (mouse) channel activation | HEK293 TRPC4beta/mu-opioid, Fluo4 calcium fluorescence; stronger effect = higher value | B-score at 10 µM | 310,000 compounds, 0.49% hits | AID 2237;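 active = B-score above 5 SD of library B-scores, and initial fluorescence ratio not above library mean plus 5 SD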;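 also: positive B-score marks a calcium rise read as TRPC4 activation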
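Test system: HEK293 cells stably co-expressing mouse TRPC4beta and mu-opioid receptor | Schedule: Fluo4 dye loading 45 min at room temperature, 110 s recording | Measured by: Kinetic Fluo4 calcium fluorescence, 5 s baseline at 1 Hz | Evaluation: B score of integrated ratio | Controls: Buffer (low) and maximal DAMGO (high)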
Platelet DG rel – platelet dense granule release activity | 300,000 compounds, 0.22% hits | human platelet-rich plasma, SFLLRN dense granule ATP release, luminescence | AID 1663 | inhibition, %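 (compounds screened at 7.5 µM in platelet-rich plasma)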;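 active = mean replicate score, as percent of positive control, at or above 50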
TRPC4 inh – inhibitors of mouse TRPC4 channel | Q9QUQ5 | HEK293 TRPC4beta/mu-opioid, DAMGO-evoked Fluo4 calcium flux; stronger effect = lower value | B-score at 10 µM | 300,000 compounds, 0.39% hits | AID 2247;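 active = B-score over 3 SD under the library average, no early fluorescence shift, positive overall ratio signal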
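Signal: kinetic Fluo4 fluorescence imaging of calcium influx. Material: stable TRPC4beta/mu-opioid receptor HEK293 cells. Probe or stimulus: DAMGO in two steps, submaximal then maximal.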
TRPC6 inhibitor – blocks the mouse TRPC6 cation channel. HEK293-TRPC6, membrane potential dye, ACh-evoked depolarization; stronger effect = lower value. 310,000 compounds, 1.1% hits. Q61143. AID 2553. B-score at 10 µM;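 active = B-score under library mean minus 3 SD, initial fluorescence not abnormally high, positive integrated signal ratio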;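 also: B-score derived from integrated fluorescence ratio over the kinetic read; more negative B-score means stronger inhibition of depolarization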
TRPC4 PAM – allosteric potentiators of mouse TRPC4 channel. AID 2227. B-score at 10 µM. HEK293 TRPC4beta/mu-opioid, DAMGO EC20, Fluo-4 Ca2+ flux; stronger effect = higher value. Q9QUQ5. 310,000 compounds, 0.42% hits;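 active = B-score of calcium response area above 5 SD of library B-scores, with initial fluorescence ratio within 5 SD of library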;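 also: B-score of integrated fluorescence ratio over time as area under calcium response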
HEK293 TRPC6 ctr – checks TRPC6 modulator effects in parental HEK293 cells. shares compounds with TRPC6 inhibitor. membrane potential dye fluorescence. membrane potential signal change, % at 10 µM. 2,400 compounds, 51% hits;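 active = membrane potential signal moves up or down beyond 5 SD from buffer-only wells, on both duplicate plates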
HEK293 MPD ctr 2 – parental HEK293 nonspecific activity of TRPC6 modulators, second screen. shares compounds with TRPC6 inhibitor. membrane potential dye fluorescence; after compound, maximal acetylcholine stimulation. inhibition, % at 10 µM. 2,400 compounds, 14% hits;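 active = membrane potential signal drops by more than 5 SD from the mean control signal, in both duplicate plates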;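 also: plate controls were acetylcholine ECmax control wells for no effect and buffer only wells for full effect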
TRPC4 ctr mod – selectivity of TRPC6 modulators against mouse TRPC4. 2,400 compounds, 69% hits. AID 488927. shares compounds with TRPC6 inhibitor. HEK293 TRPC4/mu-opioid, membrane potential fluorescence. percent change from control (negative = decrease, positive = increase), % at 10 µM;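 active = membrane potential signal moved up or down beyond 5 SD of buffer control wells, in both duplicate plates, actives on both sides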;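 also: plate controls were assay buffer wells for no effect and DAMGO maximal-effect wells for full effect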
TRPC4/MOR inh 2 – second selectivity test of TRPC6 modulators against mouse TRPC4. AID 488928. shares compounds with TRPC6 inhibitor. 2,400 compounds, 55% hits. HEK293 TRPC4/mu-opioid, membrane potential dye fluorescence; stimulated with maximal-effect DAMGO. inhibition, % at 10 µM;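 active = drop in membrane potential signal beyond 5 SD of the control wells in both duplicate plates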;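 also: TRPC4 counter screen for TRPC6 hits run under conditions tuned for TRPC6 not TRPC4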
TRPC6 block conf – mouse TRPC6 inhibitor confirmation; inhibition, % at 10 µM; HEK293-TRPC6, membrane potential dye, ACh-evoked depolarization; 3,300 compounds, 43% hits; shares compounds with TRPC6 inhibitor; AID 488960;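 active = fluorescence ratio falls more than 5 SD below the full-stimulation control mean, in both duplicate runs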;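 also: integrated fluorescence ratio of peak minus minimum over baseline after agonist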
TRPC6 act conf – mouse TRPC6 activator confirmation; shares compounds with TRPC6 inhibitor; HEK293-TRPC6 membrane potential dye fluorescence, FDSS; activation, % at 10 µM; 2,800 compounds, 11% hits;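 active = ratio signal rise beyond 5 SD above unstimulated control wells' mean, seen in both duplicate runs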;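 also: plate controls were buffer EC0 wells for no effect and acetylcholine ECmax response for full effect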
* = called active by the depositor.

What do the screens show for `COc1cccc(CNCc2ccc(OC)cc2OC)c1`?
TRPC6 act: inactive; TRPC4 agonist: inactive; Platelet DG rel: 0; TRPC4 inh: inactive; TRPC6 inhibitor: inactive; TRPC4 PAM: inactive

What do the screens show for `Cc1nn2c(NCCN(C)C)c3c(nc2c1-c1ccccc1)CCCC3`?
TRPC6 act: inactive; TRPC4 agonist: inactive; TRPC4 inh: inactive; TRPC6 inhibitor: -7.3*; TRPC4 PAM: inactive; HEK293 TRPC6 ctr: -192%*; HEK293 MPD ctr 2: inactive; TRPC4 ctr mod: -36%*; TRPC4/MOR inh 2: 52%*; TRPC6 block conf: 48%*; TRPC6 act conf: inactive

Results for CC(C)(C)c1ccc(S(=O)(=O)/N=C2\C=C(NS(=O)(=O)c3ccccc3)C(=O)c3ccccc32)cc1 ?
TRPC6 act: inactive; TRPC4 agonist: inactive; Platelet DG rel: 5; TRPC4 inh: inactive; TRPC6 inhibitor: -6.1*; TRPC4 PAM: inactive; HEK293 TRPC6 ctr: -153%*; HEK293 MPD ctr 2: 77%*; TRPC4 ctr mod: -30%*; TRPC4/MOR inh 2: 90%*; TRPC6 block conf: 81%*; TRPC6 act conf: inactive

Results for Cc1ccc(Cl)cc1NC(=O)c1cc(S(=O)(=O)N2CCOCC2)cn1C ?
TRPC6 act: inactive; TRPC4 agonist: inactive; Platelet DG rel: 16; TRPC4 inh: inactive; TRPC6 inhibitor: inactive; TRPC4 PAM: inactive

How did Cc1cc(C)nc(N2CCC(C(=O)NNC(=O)c3ccc(Cl)cc3)CC2)n1 do in these assays?
TRPC6 act: inactive; TRPC4 agonist: inactive; Platelet DG rel: 0; TRPC4 inh: inactive; TRPC6 inhibitor: inactive; TRPC4 PAM: inactive

What do the screens show for `CC(=O)c1ccc(N2CCN(C(=O)/C=C/c3ccc(S(=O)(=O)N4CCOCC4)cc3)CC2)cc1`?
TRPC6 act: inactive; TRPC4 agonist: inactive; Platelet DG rel: -2; TRPC4 inh: inactive; TRPC6 inhibitor: inactive; TRPC4 PAM: inactive

What do the screens show for `Cc1ncccc1C(=O)N1CCCC(C(=O)c2ccc3c4c(cccc24)CC3)C1` (stereo unspecified)?
TRPC6 act: inactive; TRPC4 agonist: inactive; Platelet DG rel: 2; TRPC4 inh: inactive; TRPC6 inhibitor: inactive; TRPC4 PAM: inactive

How did O=C(CCc1nnc2ccc(N3CCOCC3)nn12)Nc1ccc(F)cc1F do in these assays?
TRPC6 act: inactive; TRPC4 agonist: inactive; Platelet DG rel: -1; TRPC4 inh: inactive; TRPC6 inhibitor: inactive; TRPC4 PAM: inactive

What do the screens show for `CC(C)[C@H](NC(=O)C1CCN(S(=O)(=O)c2ccc(F)cc2)CC1)C(=O)NCc1ccco1`?
TRPC6 act: inactive; TRPC4 agonist: inactive; Platelet DG rel: 1; TRPC4 inh: inactive; TRPC6 inhibitor: inactive; TRPC4 PAM: inactive

How did COC(=O)c1ccc(-n2nnnc2SCc2nn[nH]n2)cc1 do in these assays?
TRPC6 act: inactive; TRPC4 agonist: inactive; Platelet DG rel: 1; TRPC4 inh: inactive; TRPC6 inhibitor: inactive; TRPC4 PAM: inactive

Results for Cc1csc(N/N=C/c2c(F)cccc2Cl)n1 ?
TRPC6 act: inactive; TRPC4 agonist: inactive; Platelet DG rel: -11; TRPC4 inh: inactive; TRPC6 inhibitor: inactive; TRPC4 PAM: inactive

Results for Cc1ccc(NC(=S)NCCN(C2CCCCC2)C2CCCC2)cc1C ?
TRPC6 act: inactive; TRPC4 agonist: inactive; Platelet DG rel: -2; TRPC4 inh: inactive; TRPC6 inhibitor: -5.2*; TRPC4 PAM: inactive; HEK293 TRPC6 ctr: 110%*; HEK293 MPD ctr 2: inactive; TRPC4 ctr mod: 16%*; TRPC4/MOR inh 2: 66%*; TRPC6 block conf: inactive

How did CCCn1c(N)c(N(CCOC)C(=O)c2ccc(F)cc2F)c(=O)[nH]c1=O do in these assays?
TRPC6 act: inactive; TRPC4 agonist: inactive; Platelet DG rel: -6; TRPC4 inh: inactive; TRPC6 inhibitor: inactive; TRPC4 PAM: inactive

How did Cc1ccc(Cn2c(=N)c(C(=O)NCCN3CCOCC3)cc3c(=O)n4ccccc4nc32)cc1 do in these assays?
TRPC6 act: inactive; TRPC4 agonist: inactive; Platelet DG rel: -11; TRPC4 inh: inactive; TRPC6 inhibitor: -6.6*; TRPC4 PAM: 19*; HEK293 TRPC6 ctr: -70%*; HEK293 MPD ctr 2: 98%*; TRPC4 ctr mod: -14%*; TRPC4/MOR inh 2: 47%*; TRPC6 block conf: 40%*; TRPC6 act conf: inactive

What do the screens show for `C=CC[N+]1(CC#CCOC(c2ccccc2)c2ccccc2)CCOCC1`?
TRPC6 act: inactive; TRPC4 agonist: inactive; Platelet DG rel: 2; TRPC4 inh: inactive; TRPC6 inhibitor: -5.5*; TRPC4 PAM: inactive; HEK293 TRPC6 ctr: inactive; HEK293 MPD ctr 2: inactive; TRPC4 ctr mod: -16%*; TRPC4/MOR inh 2: inactive; TRPC6 block conf: 37%*; TRPC6 act conf: inactive

Results for CCOC(=O)C1(CC2CCCCO2)CCN(Cc2cccnc2)CC1 (stereo unspecified) ?
TRPC6 act: inactive; TRPC4 agonist: inactive; Platelet DG rel: -2; TRPC4 inh: inactive; TRPC6 inhibitor: inactive; TRPC4 PAM: inactive

Results for COc1cc(/C=C(\C#N)c2ccccn2)cc(OC)c1O ?
TRPC6 act: 14*; TRPC4 agonist: inactive; Platelet DG rel: 0; TRPC4 inh: inactive; TRPC6 inhibitor: -5.1*; TRPC4 PAM: inactive; HEK293 TRPC6 ctr: 458%*; HEK293 MPD ctr 2: 72%*; TRPC4 ctr mod: 66%*; TRPC4/MOR inh 2: inactive; TRPC6 block conf: 46%*; TRPC6 act conf: 146%*

Compound activity (PubChem BioAssay)
